ChEMBL document CHEMBL2157993, “Urea-based inhibitors of Trypanosoma brucei methionyl-tRNA synthetase: selectivity and in vivo characterization” (J Med Chem, 2012)
Activity calls are given as the source filed them. The rule behind the calls is not given here.

Experiments:
Trypanosoma brucei [1] = assay: Binding affinity to Trypanosoma brucei MetRS at 100 uM by thermal shift assay
Summary of the method: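 Thermal shift (ΔTm) read-out with T. brucei MetRS at 0.4 mg/ml and 5% DMSO; otherwise per an earlier protocol. The test agent was at the single concentration in the curator's line. Repeated three times independently.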

[2] = Inhibition of Trypanosoma brucei MetRS aminoacylation activity assessed as reduction in [3H]methionine incorporation into Escherichia coli tRNA pre-incubated for 15 mins before tRNA addition and measured after 120 mins by scintillation counting
Summary of the method: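 Recombinant enzyme at 10 nM, preincubated 15 min with 12-point two-fold inhibitor dilutions in 25 mM HEPES pH 7.9, 10 mM MgCl2, 50 mM KCl, spermine, BSA, DTT, 1% DMSO and pyrophosphatase. Reaction started with 400 μg/mL E. coli tRNA, 0.1 mM ATP and 250 nM [3H]methionine, run 120 min at room temperature. TCA-precipitated and filtered for scintillation counting. Quadruplicate, with IC50 by sigmoidal fit.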

[3] = Selectivity ratio of IC50 for human MetRS to IC50 for Trypanosoma brucei MetRS
Summary of the method: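 Ratio of the human mitochondrial MetRS IC50 to the T. brucei MetRS IC50, each from a [3H]methionine aminoacylation assay.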

[4] = test system: Trypanosoma brucei brucei; assay: Growth inhibition of Trypanosoma brucei brucei 427 blood stream forms after 48 hrs by alamar blue assay; assay type: functional, organism-based; conditions: Trypanosoma brucei, 427, 48 h
Summary of the method: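 Strain 427 bloodstream forms cultured in HMI-9 with 10% FBS at 37°C, 5% CO2. Triplicate wells seeded at 5×10^4 trypomastigotes with serial compound dilutions from 20 mM DMSO stocks. AlamarBlue read-out at 48 h, with pentamidine as the positive control.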

[5] = Cytotoxicity against human CRL8155 cells incubated for 48 hrs by alamar blue assay; assay type: cell-based; conditions: CRL8155, 48 h
Summary of the method: (§1)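 […] cells in RPMI or HepG2 cells in DMEM/F-12, each with 10% serum, seeded at 5×10^3 per well. Exposed to serial compound dilutions for 48 h.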

[6] = Permeability across MDCK2-MDR1 cells expressing MDR1 at 3 uM in absence of 2 uM P-gp inhibitor Elacridal by mass spectroscopy; assay type: ADME, cell-based, Canis lupus familiaris; conditions: dog, mdck-ii
Summary of the method: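 MDR1-MDCKII cells seeded on Transwell inserts and assayed 3 days later at 37°C in HBSS with glucose and HEPES. Monolayers preincubated about 30 min with or without 2 μM elacridar, then given compound at 3 μM final (apical). After 60 min shaking, both chambers were sampled for MS. Integrity checked by Lucifer Yellow and TEER. Triplicate. Papp(A-B) and AQ calculated.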

[7] = target: ATP-dependent translocase ABCB1 (Homo sapiens, UniProt P08183); assay: Binding affinity to MDR1 expressed in MDCK2 cells assessed as absorptive quotient at 3 uM in absence of 2 uM by mass spectroscopy; assay type: ADME, cell-based; conditions: dog, mdck-ii
ATP-dependent translocase ABCB1, sequence (P08183 whole entry): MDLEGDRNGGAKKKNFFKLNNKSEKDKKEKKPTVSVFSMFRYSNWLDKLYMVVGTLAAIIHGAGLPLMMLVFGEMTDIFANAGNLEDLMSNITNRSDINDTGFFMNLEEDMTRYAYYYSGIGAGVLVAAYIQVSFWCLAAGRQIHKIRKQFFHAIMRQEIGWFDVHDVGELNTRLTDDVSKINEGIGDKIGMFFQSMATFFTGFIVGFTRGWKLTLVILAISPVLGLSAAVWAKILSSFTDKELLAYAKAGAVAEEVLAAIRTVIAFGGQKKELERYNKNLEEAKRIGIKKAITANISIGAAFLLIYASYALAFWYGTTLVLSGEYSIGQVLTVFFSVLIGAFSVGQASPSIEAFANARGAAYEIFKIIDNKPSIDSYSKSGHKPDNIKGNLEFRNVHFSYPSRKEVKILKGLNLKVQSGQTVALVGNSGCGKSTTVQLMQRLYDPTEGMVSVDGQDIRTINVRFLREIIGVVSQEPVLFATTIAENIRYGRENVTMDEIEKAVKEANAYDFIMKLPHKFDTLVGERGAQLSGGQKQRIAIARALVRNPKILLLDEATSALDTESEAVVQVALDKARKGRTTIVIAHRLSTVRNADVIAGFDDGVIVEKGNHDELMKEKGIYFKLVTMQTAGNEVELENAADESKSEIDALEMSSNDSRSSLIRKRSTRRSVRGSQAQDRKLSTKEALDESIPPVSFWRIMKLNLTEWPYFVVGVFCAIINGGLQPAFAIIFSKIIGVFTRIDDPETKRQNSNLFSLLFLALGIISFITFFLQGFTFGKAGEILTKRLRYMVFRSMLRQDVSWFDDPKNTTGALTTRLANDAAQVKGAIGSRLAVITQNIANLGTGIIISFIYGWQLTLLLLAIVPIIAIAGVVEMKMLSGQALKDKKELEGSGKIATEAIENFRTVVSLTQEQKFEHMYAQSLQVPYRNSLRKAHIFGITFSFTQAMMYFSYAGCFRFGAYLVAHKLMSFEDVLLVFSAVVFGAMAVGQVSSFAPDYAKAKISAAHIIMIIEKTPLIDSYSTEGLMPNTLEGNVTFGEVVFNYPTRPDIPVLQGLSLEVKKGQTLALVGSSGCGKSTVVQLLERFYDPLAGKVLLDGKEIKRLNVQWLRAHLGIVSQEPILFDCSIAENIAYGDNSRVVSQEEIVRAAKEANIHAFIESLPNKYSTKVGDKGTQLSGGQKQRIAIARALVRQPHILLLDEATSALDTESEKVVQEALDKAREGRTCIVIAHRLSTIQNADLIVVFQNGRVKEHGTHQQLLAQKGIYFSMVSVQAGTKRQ
Summary of the method: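 Monolayers preincubated about 30 min with or without 2 μM elacridar, then given compound at 3 μM final (apical). After 60 min shaking, both chambers were sampled for MS. Integrity checked by Lucifer Yellow and TEER. Triplicate. Papp(A-B) and AQ calculated.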

HepG2 = assay: Cytotoxicity against human HepG2 cells incubated for 48 hrs by alamar blue assay; assay type: cell-based; conditions: HepG2, 48 h; summary of the method: as §1
[8] = Drug level in Swiss Webster mouse brain at 5 mg/kg, ip after 60 mins by MS/MS method; assay type: ADME, organism-based; design: dose 5 mg/kg, route intraperitoneal; conditions: read-out: Drug uptake
Summary of the method: (§2)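 Female Swiss Webster mice, 6-8 weeks old, three per compound, given 5 mg/kg IP in 5% DMSO/3% EtOH/7% Tween 80 saline. Killed at 1 h. Plasma and homogenised brain extracted with acetonitrile containing an extraction standard, with spiked blank brains used for standardisation. Quantified by LC-MS/MS.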

[9] = (§3) Cmax in mouse at 50 mg/kg, po administered as single dose measured over 6 hrs by MS/MS method; assay type: ADME, organism-based; design: dose 50 mg/kg, route oral; conditions: in vivo
Summary of the method: (§4)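 Mice, three per group, given one oral dose of 50 mg/kg in 5% DMSO, 3% EtOH, 7% Tween 80 in saline. Tail-snip blood taken at 0.5, 1, 2, 3, 4 and 6 h. Plasma extracted with acetonitrile and quantified by LC-MS/MS.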

[10] = Tmax in mouse at 50 mg/kg, po administered as single dose measured over 6 hrs by MS/MS method; assay type: ADME, organism-based; design: dose 50 mg/kg, route oral; conditions: in vivo; summary of the method: as §4
[11] = (§5) Half life in mouse at 50 mg/kg, po administered as single dose measured over 6 hrs by MS/MS method; assay type: ADME, organism-based; design: dose 50 mg/kg, route oral; conditions: in vivo; summary of the method: as §4
[12] = (§6) AUC in mouse at 50 mg/kg, po administered as single dose measured over 6 hrs by MS/MS method; assay type: ADME, organism-based, Plasma; design: time < 6 hr, dose 50 mg/kg, route oral; conditions: plasma; summary of the method: as §4
[13] = Plasma concentration in Swiss Webster mouse at 5 mg/kg, ip after 60 mins by MS/MS method; assay type: ADME, organism-based; design: dose 5 mg/kg, route intraperitoneal; summary of the method: as §2
Mus musculus [14] = assay: as §3; assay type: ADME, organism-based; design: dose 50 mg/kg, route oral; conditions: in vivo, 6 h; summary of the method: as §4
Mus musculus [15] = assay: as §5; assay type: ADME, organism-based; design: dose 50 mg/kg, route oral; conditions: in vivo, 6 h; summary of the method: as §4
Mus musculus [16] = assay: as §6; assay type: ADME, organism-based, Plasma; design: time < 6 hr, dose 50 mg/kg, route oral; conditions: in vivo, 6 h; summary of the method: as §4
[17] = test system: Trypanosoma brucei rhodesiense; assay: Antiparasitic activity against Trypanosoma brucei rhodesiense STIB900 infected in Swiss Webster mouse assessed as reduction in parasitemia at 50 mg/kg, po dosed 24 hrs post infection every 12 hrs for 4 days measured 48 hrs post infection by microscopy; assay type: functional; design: scale not given: the % may be the effect or the level left
Summary of the method: (§7)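 Female Swiss Webster (CFW) mice, 6-8 weeks old, five per group. Each infected IP at time 0 with 1×10^4 bloodstream-form STIB900 in 0.2 ml. Compound in 5% DMSO, 3% EtOH, 7% Tween 80 in saline, given by oral gavage (0.2 mL). Vehicle-only group dosed alongside. Parasitemia read daily by wet-mount microscopy of tail blood. Unpaired t-tests per day.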

[18] = test system: Trypanosoma brucei rhodesiense; assay: Antiparasitic activity against Trypanosoma brucei rhodesiense STIB900 blood stream forms incubated for 48 hrs by alamar blue assay; assay type: functional, organism-based; conditions: STIB900, 48 h
Mus musculus [19] = assay: Toxicity in Trypanosoma brucei rhodesiense STIB900 infected Swiss Webster mouse at 50 mg/kg, po dosed 24 hrs post infection every 12 hrs for 4 days; assay type: organism-based; design: dose 50 mg/kg, route oral; conditions: in vivo
Mus musculus [20] = assay: Time duration for plasma concentration staying above IC50 in Trypanosoma brucei rhodesiense STIB900 infected Swiss Webster mouse at 50 mg/kg, po dosed 24 hrs post infection every 12 hrs for 4 days
Trypanosoma brucei [21] = assay: Inhibition of protein synthesis in Trypanosoma brucei assessed as reduction in [3H]L-histidine incorporation into proteins incubated for 4 hrs by scintillation counting; assay type: functional, organism-based
[22] = Selectivity index, ratio of EC50 for human CRL8155 cells to EC50 for Trypanosoma brucei brucei 427; assay type: toxicity; conditions: read-out: Ratio EC50
[23] = Selectivity index, ratio of EC50 for human HepG2 cells to EC50 for Trypanosoma brucei brucei 427; assay type: toxicity, cell-based; conditions: read-out: Ratio EC50
[24] = test system: Trypanosoma brucei rhodesiense; assay: Antiparasitic activity against Trypanosoma brucei rhodesiense STIB900 infected in Swiss Webster mouse assessed as reduction in parasitemia at 50 mg/kg, po dosed 24 hrs post infection every 12 hrs for 4 days measured 72 hrs post infection by microscopy; assay type: functional; design: scale not given: the % may be the effect or the level left; summary of the method: as §7
[25] = test system: Trypanosoma brucei rhodesiense; assay: Antiparasitic activity against Trypanosoma brucei rhodesiense STIB900 infected in Swiss Webster mouse assessed as reduction in parasitemia at 50 mg/kg, po dosed 24 hrs post infection every 12 hrs for 4 days measured 96 hrs post infection by microscopy; assay type: functional; design: scale not given: the % may be the effect or the level left; summary of the method: as §7
[26] = test system: Trypanosoma brucei rhodesiense; assay: Antiparasitic activity against Trypanosoma brucei rhodesiense STIB900 infected in Swiss Webster mouse assessed as reduction in parasitemia at 50 mg/kg, po dosed 24 hrs post infection every 12 hrs for 4 days measured 120 hrs post infection by microscopy; assay type: functional, organism-based; design: dose 50 mg/kg

For O=C(NCCCNCc1cc(Cl)cc(Cl)c1)Nc1ccc(O)cc1, the ΔTm (Trypanosoma brucei [1]) was 5.8 °C.
For O=C(NCCCNCc1cc(Cl)cc(Cl)c1Cl)Nc1ccccc1, the ΔTm (Trypanosoma brucei [1]) was 6.4 °C.
Work on CCOc1cccc(CNCCCNC(=O)Nc2ccccc2)c1 yielded a ΔTm (Trypanosoma brucei [1]) of 2.7 °C.
In the case of O=C(NCCCNCc1ccc(Cl)cc1)Nc1ccccc1, the ΔTm (Trypanosoma brucei [1]) is reported as 2.5 °C.
Compound O=C(NCCCNCc1cc(Cl)cc(Cl)c1)Nc1ccc(F)cc1 has a ΔTm (Trypanosoma brucei [1]) of 6.3 °C.
For O=C(NCCCNCc1cc(Cl)cc(Cl)c1)Nc1cccc(O)c1, the ΔTm (Trypanosoma brucei [1]) was 7.7 °C, the IC50 [2] was 29 nM and the Ratio IC50 [3] was 187. It also gave an EC50 [4] of 170 nM, an EC50 [5] of 12000 nM and a Papp [6] of 2.9 ×10⁻⁶ cm/s. The AQ [7] was 0.62.
Work on O=C(NCCCNCc1cc(Cl)cc(Cl)c1)Nc1cccc(F)c1 yielded a ΔTm (Trypanosoma brucei [1]) of 7.7 °C, an IC50 [2] of 110 nM and a Ratio IC50 [3] of 39. It also gave an EC50 [4] of 757 nM and an EC50 (HepG2) of 17900 nM.
In the case of O=C(NCCCNCc1cc(Cl)cc(Cl)c1)Nc1ccccc1, the ΔTm (Trypanosoma brucei [1]) is reported as 7.8 °C, the IC50 [2] is reported as 57 nM and the EC50 [4] is reported as 415 nM. It also gave an EC50 (HepG2) of 20000 nM, a Papp [6] of 35.6 ×10⁻⁶ cm/s and a concentration at 1 h [8] of 1800 nM. It also gave a Cmax [9] of 1350 nM, a Tmax [10] of 30 min and a half-life [11] of 65 min. The AUC at 6 h [12] was 2.53 µM·h, the concentration at 1 h [13] was 120 nM and the AQ [7] was 0.21.
In the case of CC(C)NCC(O)COc1cccc2ccccc12 (stereo not drawn) [PROPRANOLOL], the AQ [7] is reported as < 0.5.
In the case of COc1cccc(CNCCCNC(=O)Nc2ccccc2)c1, the ΔTm (Trypanosoma brucei [1]) is reported as 4.7 °C.
O=C(NCCCNCc1cc(Cl)cc(Cl)c1)Nc1ccsc1 showed a ΔTm (Trypanosoma brucei [1]) of 8.3 °C, an IC50 [2] of 28 nM and a Ratio IC50 [3] of 155. The EC50 [4] was 220 nM, the EC50 (HepG2) was 13000 nM and the Papp [6] was 17.2 ×10⁻⁶ cm/s. For the same compound, the Cmax (Mus musculus [14]) was 3700 nM, the Tmax [10] was 30 min and the t1/2 (Mus musculus [15]) was 63 min. It also gave an AUC (Mus musculus [16]) of 464 µM·min, an Activity [17] of 94% and an EC50 [18] of 420 nM. For the same compound, the Activity (Mus musculus [19]) was “Non-toxic”, the AQ [7] was 0.42 and the Time (Mus musculus [20]) was <6 h. The inhibition (Trypanosoma brucei [21]) was “Dose-dependent effect”, the selectivity ratio [22] was 55 and the selectivity ratio [23] was 59. The Activity [24] was 80%, the Activity [25] was 63% and the Activity [26] was “inactive”.
Compound O=C(NCCCNCc1cccc(Cl)c1)Nc1ccccc1 has a ΔTm (Trypanosoma brucei [1]) of 5.5 °C.
In the case of Nc1ccccc1NC(=O)NCCCNCc1cc(Cl)cc(Cl)c1, the ΔTm (Trypanosoma brucei [1]) is reported as 4.7 °C.
O=C(NCCCNCc1ccccc1)Nc1ccccc1 showed a ΔTm (Trypanosoma brucei [1]) of 1.3 °C.
Compound COc1ccccc1CNCCCNC(=O)Nc1ccccc1 has a ΔTm (Trypanosoma brucei [1]) of 1.1 °C.
COc1ccc(CNCCCNC(=O)Nc2ccccc2)cc1 showed a ΔTm (Trypanosoma brucei [1]) of 1.1 °C.
Work on O=C(NCCCNCc1cc(Cl)cc(Cl)c1)Nc1ccccc1F yielded a ΔTm (Trypanosoma brucei [1]) of 7.3 °C.
